Laboratory results as given in ChEMBL document CHEMBL3259569 (J Med Chem, 2014).
Calls of active or inactive are those of the source. The calls are words filed in the database; no cut-off is given here.

Tests used:
KB = assay: Cytotoxicity against human KB cells by MTT assay; type: functional, cell-based
Histone deacetylase = assay: Inhibition of HDAC in human HeLa cell nuclear extract using Boc-Lys(Ac)-AMC as substrate after 30 mins by fluorimetric analysis; type: protein assay
[1] = Cytotoxicity against human H460 cells by MTT assay; type: functional, cell-based; conditions: NCI-H460
In short: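 Antiproliferative IC50 in H460 cells; mean ± SD of at least three independent experiments.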

PC-3 = assay: Cytotoxicity against human PC3 cells by MTT assay; type: functional, cell-based
HCT-116 [2] = assay: Cytotoxicity against human HCT116 cells by MTT assay; type: functional, cell-based
Histone deacetylase 1 = Histone deacetylase 1 (Homo sapiens, UniProt Q13547); assay: Inhibition of HDAC1 (unknown origin) using RHKK(Ac) (379 to 382) p53 peptide as substrate by fluorescence assay
Sequence of Histone deacetylase 1 (Q13547 whole entry): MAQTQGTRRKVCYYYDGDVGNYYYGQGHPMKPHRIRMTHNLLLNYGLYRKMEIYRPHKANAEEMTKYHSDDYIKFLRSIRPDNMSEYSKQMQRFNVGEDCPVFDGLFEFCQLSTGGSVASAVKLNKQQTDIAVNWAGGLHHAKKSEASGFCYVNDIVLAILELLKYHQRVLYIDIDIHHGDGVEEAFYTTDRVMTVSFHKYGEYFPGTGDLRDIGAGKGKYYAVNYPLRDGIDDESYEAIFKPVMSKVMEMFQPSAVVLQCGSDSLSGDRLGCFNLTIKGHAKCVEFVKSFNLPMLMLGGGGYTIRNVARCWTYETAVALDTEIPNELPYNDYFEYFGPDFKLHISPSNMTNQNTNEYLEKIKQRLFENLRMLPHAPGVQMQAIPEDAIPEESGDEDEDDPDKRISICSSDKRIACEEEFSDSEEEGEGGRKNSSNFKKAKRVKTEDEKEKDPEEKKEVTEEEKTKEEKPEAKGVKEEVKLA

[3] = target: T1, Protein deacetylase HDAC6 (Homo sapiens, UniProt Q9UBN7); assay: Inhibition of HDAC6 (unknown origin) using RHKK(Ac) (379 to 382) p53 peptide as substrate by fluorescence assay
T1 sequence (Q9UBN7 whole entry): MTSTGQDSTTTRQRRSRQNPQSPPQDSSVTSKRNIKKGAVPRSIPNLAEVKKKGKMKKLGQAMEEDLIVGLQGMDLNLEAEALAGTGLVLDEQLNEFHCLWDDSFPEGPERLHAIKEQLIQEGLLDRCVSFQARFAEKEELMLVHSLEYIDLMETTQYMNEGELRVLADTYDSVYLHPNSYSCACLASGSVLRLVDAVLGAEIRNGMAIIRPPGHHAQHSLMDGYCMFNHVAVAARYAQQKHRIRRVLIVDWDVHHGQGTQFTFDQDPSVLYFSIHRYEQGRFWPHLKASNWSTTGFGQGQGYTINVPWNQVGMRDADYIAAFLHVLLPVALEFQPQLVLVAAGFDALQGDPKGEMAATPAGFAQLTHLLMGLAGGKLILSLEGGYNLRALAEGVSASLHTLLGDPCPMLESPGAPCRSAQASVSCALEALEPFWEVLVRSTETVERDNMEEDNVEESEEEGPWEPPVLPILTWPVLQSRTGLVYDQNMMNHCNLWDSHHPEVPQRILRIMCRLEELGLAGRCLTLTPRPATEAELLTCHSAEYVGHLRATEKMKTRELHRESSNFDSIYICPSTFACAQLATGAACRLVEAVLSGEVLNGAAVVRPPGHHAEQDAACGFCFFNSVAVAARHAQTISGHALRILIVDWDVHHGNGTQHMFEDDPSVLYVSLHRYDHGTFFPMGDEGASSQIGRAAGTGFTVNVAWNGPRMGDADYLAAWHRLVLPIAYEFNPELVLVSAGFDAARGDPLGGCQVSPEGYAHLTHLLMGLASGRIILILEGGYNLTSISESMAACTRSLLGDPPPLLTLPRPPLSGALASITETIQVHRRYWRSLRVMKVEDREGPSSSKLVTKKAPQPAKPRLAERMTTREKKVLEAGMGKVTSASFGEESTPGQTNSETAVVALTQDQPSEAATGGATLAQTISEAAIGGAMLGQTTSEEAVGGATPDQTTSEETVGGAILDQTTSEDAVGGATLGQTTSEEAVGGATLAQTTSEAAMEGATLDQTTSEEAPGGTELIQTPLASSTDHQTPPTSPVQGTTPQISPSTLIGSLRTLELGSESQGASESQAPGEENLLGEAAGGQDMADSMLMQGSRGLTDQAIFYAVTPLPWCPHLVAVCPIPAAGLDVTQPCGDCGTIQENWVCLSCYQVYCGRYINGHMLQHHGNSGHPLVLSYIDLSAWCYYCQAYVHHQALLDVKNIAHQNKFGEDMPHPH

HCT-116 [4] = assay: Induction of apoptosis in human HCT116 cells assessed as accumulation at sub-G1 phase after 24 hrs by propidium iodide staining-based flow cytometric analysis; type: functional, cell-based
In short: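 HCT116 cells treated with indicated concentrations for 24 h; DNA content analyzed by flow cytometry for cell cycle distribution and sub-G1 fraction; means of at least three independent experiments.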

A549 = assay: Cytotoxicity against human A549 cells by MTT assay; type: functional, cell-based
HCT-116 [5] = assay: Induction of apoptosis in human HCT116 cells assessed as accumulation at sub-G1 phase at 1 uM by propidium iodide staining-based flow cytometric analysis; type: functional, cell-based; conditions: TDE = time-dependent effect
In short: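 HCT116 cells exposed to 1 μM compound for varying time intervals; sub-G1 population quantified by flow cytometry.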

[6] = Oral bioavailability in ICR mouse at 10 mg/kg by LC-MS/MS analysis; type: ADME, organism-based; conditions: in vivo
HCT-116 [7] = assay: Induction of apoptosis in human HCT116 cells assessed as increase in p53 protein level at 0.1 to 3 uM after 24 hrs by immunoblotting analysis; type: functional, cell-based

O=C(/C=C/c1ccc(S(=O)(=O)n2ncc3ccccc32)cc1)NO
IC50 (KB): 1830 nM | IC50 (Histone deacetylase): 500 nM | IC50 [1]: 2790 nM | IC50 (PC-3): 3360 nM | IC50 (HCT-116 [2]): 3340 nM

O=C(/C=C/c1ccc(S(=O)(=O)n2ccc3ccncc32)cc1)NO
IC50 (KB): 1240 nM | IC50 (Histone deacetylase): 560 nM | IC50 [1]: 1670 nM | IC50 (PC-3): 1970 nM | IC50 (HCT-116 [2]): 1920 nM

O=C(/C=C/c1ccc(S(=O)(=O)n2ccc3cccnc32)cc1)NO
IC50 (KB): 870 nM | IC50 (Histone deacetylase): 240 nM | IC50 [1]: 910 nM | IC50 (PC-3): 1240 nM | IC50 (HCT-116 [2]): 1010 nM

O=C(/C=C/c1cccc(S(=O)(=O)n2ccc3ccccc32)c1)NO
IC50 (KB): 2920 nM | IC50 (Histone deacetylase): 510 nM | IC50 [1]: 3010 nM | IC50 (PC-3): 4010 nM | IC50 (HCT-116 [2]): 2470 nM

O=C(/C=C/c1ccc(S(=O)(=O)N2CCc3cccnc32)cc1)NO
IC50 (KB): 1520 nM | IC50 (Histone deacetylase): 850 nM | IC50 [1]: 1980 nM | IC50 (PC-3): 3640 nM | IC50 (HCT-116 [2]): 1730 nM

O=C(/C=C/c1cccc(S(=O)(=O)n2ccc3ccncc32)c1)NO
IC50 (Histone deacetylase 1): 4850 nM | IC50 (KB): 610 nM | IC50 (Histone deacetylase): 480 nM | IC50 [1]: 560 nM | IC50 (PC-3): 1110 nM | IC50 [3]: 280 nM | IC50 (HCT-116 [2]): 1210 nM

O=C(CCCCCCC(=O)Nc1ccccc1)NO [VORINOSTAT]
Activity (HCT-116 [4]): Dose-dependent effect | IC50 (A549): 1540 nM | Activity (HCT-116 [5]): tde | IC50 [1]: 820 nM | bioavailability [6]: 8.33% | Activity (HCT-116 [7]): inactive

O=C(/C=C/c1cccc(S(=O)(=O)N2CCc3cccnc32)c1)NO
IC50 (KB): 1290 nM | IC50 (Histone deacetylase): 600 nM | IC50 [1]: 1820 nM | IC50 (PC-3): 4110 nM | IC50 (HCT-116 [2]): 2040 nM

O=C(/C=C/c1cccc(S(=O)(=O)n2ncc3ccccc32)c1)NO
IC50 (KB): 1260 nM | IC50 (Histone deacetylase): 230 nM | IC50 [1]: 1210 nM | IC50 (PC-3): 3210 nM | IC50 (HCT-116 [2]): 1120 nM
